Measurements: ChEMBL document CHEMBL2401635, “Synthesis and biological properties of novel brefeldin A analogues” (J Med Chem, 2013)
The source made the active and inactive calls. No cut-off for these calls is given here.

Columns and labels:
[1] = Cytostatic activity against human NCI60 cells by SRB assay; assay type: functional; conditions: for CC50: read-out: LC50 (the source's name)
How it was run: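 NCI screen: single 10 μM dose first; active compounds then run at five concentrations on the same cell panel to give GI50, TGI and LC50, reported as averages over all cell lines; mean of two 5-dose tests, or one test where noted.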

[2] = Toxicity in ip dosed mouse; assay type: organism-based; conditions: in vivo
[3] = Cytotoxicity against human HeLa R19 cells assessed as reduction of cell viability at 0.5 to 50 uM by MTS assay; assay type: cell-based; conditions: hela r19, 50 µM
Coxsackievirus B3 [4] = assay: Antiviral activity against Coxsackievirus B3 infected in human HeLa R19 cells assessed as inhibition of viral replication at 0.5 uM after 7 hrs by luciferase reporter gene assay; assay type: functional, organism-based
How it was run: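 HeLa R19 subconfluent monolayers infected 30 min at 37 °C with Renilla luciferase-expressing CVB3 (RLuc-CVB3), MOI 0.1 CCID50; inoculum replaced by medium with compound (0.5, 5 or 50 μM final; 5 mM DMSO stock) or matched DMSO control. After 7 h, cells lysed and Renilla luciferase read as replication measure; triplicates normalized to mean of same-DMSO-dilution controls.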

Coxsackievirus B3 [5] = assay: Antiviral activity against Coxsackievirus B3 infected in human HeLa R19 cells assessed as inhibition of viral replication at 5 to 50 uM after 7 hrs by luciferase reporter gene assay; assay type: functional, organism-based
How it was run: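 HeLa R19 subconfluent monolayers infected 30 min at 37 °C with Renilla luciferase-expressing CVB3, MOI 0.1 CCID50; virus replaced by medium with 0.5, 5 or 50 μM compound (5 mM DMSO stock) or matching DMSO. After 7 h, lysed and Renilla luciferase read; triplicates normalized to same-DMSO-dilution controls, shown as means ± SEM on log scale.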

HeLa [6] = assay: Induction of golgi apparatus disassembly in human HeLa cells at 5 uM incubated for 60 mins followed by compound washout measured after 2 hrs by confocal microscopic analysis; assay type: functional, cell-based
How it was run: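 Reassembly: HeLa cells given 5 μM final compound for 60 min at 37 °C, drug removed, then 2 h further in drug-free medium; fixed, anti-GM130 immunolabeled (paraformaldehyde fixation, Triton permeabilization, BSA block, Alexa 546 secondary) and examined by confocal microscopy; untreated medium controls.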

HeLa [7] = assay: Induction of golgi apparatus disassembly in human HeLa cells at 5 uM after 30 to 60 mins by confocal microscopic analysis; assay type: functional, cell-based
How it was run: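 HeLa cells in DMEM, 10% FBS, penicillin/streptomycin, 2 mM L-glutamine, exposed to 5 μM final compound at 37 °C for 30 or 60 min; fixed 4% paraformaldehyde 20 min, NH4Cl quench, 0.5% Triton X-100 permeabilization, 5% BSA block, anti-GM130 (cis Golgi) with Alexa 546 secondary; confocal imaging.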

Arabidopsis thaliana = assay: Induction of morphological changes of golgi apparatus in Arabidopsis thaliana root cells expressing ST-YFP/VHAa1-RFP at 90 uM after 30 mins by confocal laser scanning microscopic analysis; assay type: functional
How it was run: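 Arabidopsis thaliana stably expressing VHAa1-RFP/N-ST-YFP grown from surface-sterilized seed on half-strength MS, 1% sucrose, 22 °C, 16 h days; roots treated 30 min with 90 μM compound (DMSO solution) in half MS medium, untreated controls; imaged by CLSM with 63× water-immersion objective.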

Nicotiana tabacum = assay: Induction of morphological changes of golgi apparatus in tobacco mesophyll protoplast expressing Man1-RFP at 90 uM after 30 mins by confocal laser scanning microscopic analysis; assay type: functional
How it was run: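 Nicotiana tabacum cv. Petit Havana mesophyll protoplasts transiently expressing cis-Golgi marker Man1-RFP, treated 30 min with 90 μM compound (dissolved in DMSO) in half MS medium, untreated controls; observed by CLSM with 63× water-immersion objective.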

SMILES	GI50 [1] [µM]	TGI [1] [µM]	CC50 [1] [µM]	LD50 [2] [mg/kg]	Activity [3]	inhibition (Coxsackievirus B3 [4])	inhibition (Coxsackievirus B3 [5])	Activity (HeLa [6])	Activity (HeLa [7])	Activity (Arabidopsis thaliana)	Activity (Nicotiana tabacum)
C=C[C@@H]1CCC/C=C/[C@@H]2C[C@H](O)C[C@H]2[C@H](O)/C=C/C(=O)O1	0.631	17.8	66.3	–	–	–	–	–	–	–	–
C[C@H]1CCC/C=C/[C@@H]2C[C@H](O)C[C@H]2[C@H](O)/C=C/C(=O)O1 [BREFELDIN A]	0.0206	3.48	52.6	> 200	Non-toxic	Active	Active	inactive	Active	Active	Active
O=C1/C=C/[C@@H](O)[C@@H]2C[C@@H](O)C[C@H]2/C=C/CCC[C@H](CO)O1	2.57	38	85.1	–	–	–	–	–	–	–	–
O=C1/C=C/[C@@H](O)[C@@H]2C[C@@H](O)C[C@H]2/C=C/CCC[C@H](CCOCc2ccccc2)O1	0.0809	5.05	35.5	–	Non-toxic	–	Active	–	–	–	–
O=C1/C=C/[C@@H](O)[C@@H]2C[C@@H](O)C[C@H]2/C=C/CCC[C@H](CCc2ccccc2)O1	0.0299	2.04	40	–	Non-toxic	–	Active	inactive	–	–	Active
CC(=O)[C@H]1CCC/C=C/[C@@H]2C[C@H](O)C[C@H]2[C@H](O)/C=C/C(=O)O1	0.594	13.3	61.7	–	Non-toxic	–	Active	–	–	–	–
COCC[C@H]1CCC/C=C/[C@@H]2C[C@H](O)C[C@H]2[C@H](O)/C=C/C(=O)O1	0.0902	5.78	42.3	–	Non-toxic	–	Active	–	–	–	–
C=C[C@H]1CCC/C=C/[C@@H]2C[C@H](O)C[C@H]2[C@H](O)/C=C/C(=O)O1	0.0319	4.91	39	–	Non-toxic	–	Active	–	Active	Active	–
O=C1/C=C/[C@@H](O)[C@@H]2C[C@@H](O)C[C@H]2/C=C/CCC[C@H](CCc2ccc3cccnc3c2)O1	0.262	7.61	63.9	–	–	–	–	–	–	–	Active
O=C1/C=C/[C@@H](O)[C@@H]2C[C@@H](O)C[C@H]2/C=C/CCC[C@H](CCc2ccc(C(F)(F)F)cc2)O1	0.212	5.97	66.2	–	Non-toxic	Active	Active	inactive	Active	–	Active
Nc1ccc(CC[C@H]2CCC/C=C/[C@@H]3C[C@H](O)C[C@H]3[C@H](O)/C=C/C(=O)O2)cc1	0.0343	2.68	56.3	–	–	–	–	–	–	–	–
CC(=O)Nc1ccc(CC[C@H]2CCC/C=C/[C@@H]3C[C@H](O)C[C@H]3[C@H](O)/C=C/C(=O)O2)cc1	0.152	5.7	51.6	–	Non-toxic	–	Active	–	–	–	Active
O=C1/C=C/[C@@H](O)[C@@H]2C[C@@H](O)C[C@H]2/C=C/CCC[C@H](CCO)O1	0.178	7.69	47.6	–	Non-toxic	–	Active	–	–	–	–
O=C1/C=C/[C@@H](O)[C@@H]2C[C@@H](O)C[C@H]2/C=C/CCCCO1	0.631	20.9	69.2	–	–	–	–	–	–	–	–
O=C1/C=C/[C@@H](O)[C@@H]2C[C@@H](O)C[C@H]2/C=C/CCC[C@H](CCc2ccc(F)cc2)O1	–	–	–	–	Non-toxic	–	Active	–	–	–	–
O=C1/C=C/[C@@H](O)[C@@H]2C[C@@H](O)C[C@H]2/C=C/CCC[C@H](C(F)(F)F)O1	0.321	5.49	48.2	–	–	–	–	–	–	–	–
O=C1/C=C/[C@@H](O)[C@@H]2C[C@@H](O)C[C@H]2/C=C/CCC[C@H](CCc2cccc3ccccc23)O1	0.0739	2.28	25.1	–	Non-toxic	–	Active	inactive	–	–	–
CC[C@H]1CCC/C=C/[C@@H]2C[C@H](O)C[C@H]2[C@H](O)/C=C/C(=O)O1	0.0446	5.82	35.8	–	–	–	–	–	–	Active	–
